Data: ChEMBL document CHEMBL1140304, “Design and synthesis of potent inhibitors of plasmepsin I and II: X-ray crystal structure of inhibitor in complex with plasmepsin II” (J Med Chem, 2005)

What was measured:
Plasmodium falciparum = experiment: Percentage inhibition of parasite growth in human erythrocytes at 5 uM; assay type: functional
How it was run: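 Synchronous P. falciparum 3D7 early trophozoites at ~1% haematocrit and 1% parasitaemia, with [3H]hypoxanthine at 10 µCi/mL. Compound (1-5 µM final) or DMSO (max 1% v/v) was added. Cultures ran 30 h at 37 °C in gassed boxes to mature schizonts, then were harvested onto filters for β-counting. Uptake was expressed relative to DMSO controls; four independent experiments.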

Cathepsin D = Cathepsin D (Homo sapiens, UniProt P07339); experiment: Inhibitory concentration against the human Cathepsin D
How it was run: (§1)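 Fluorogenic assay in 100 mM sodium acetate (pH 4.5), 10% glycerol and 0.01% Tween 20, with 3 µM DABCYL/EDANS peptide substrate. Enzymes: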

Plasmepsin II = Plasmepsin II (Plasmodium falciparum, UniProt P46925); experiment: Inhibitory concentration against the plasmepsin-2 of Plasmodium falciparum; how it was run: as §1
Plasmepsin I = Plasmepsin I (Plasmodium falciparum, UniProt P39898); experiment: Inhibitory concentration against the plasmepsin-1 of Plasmodium falciparum; how it was run: as §1
Plasmepsin I, sequence (P39898 whole entry): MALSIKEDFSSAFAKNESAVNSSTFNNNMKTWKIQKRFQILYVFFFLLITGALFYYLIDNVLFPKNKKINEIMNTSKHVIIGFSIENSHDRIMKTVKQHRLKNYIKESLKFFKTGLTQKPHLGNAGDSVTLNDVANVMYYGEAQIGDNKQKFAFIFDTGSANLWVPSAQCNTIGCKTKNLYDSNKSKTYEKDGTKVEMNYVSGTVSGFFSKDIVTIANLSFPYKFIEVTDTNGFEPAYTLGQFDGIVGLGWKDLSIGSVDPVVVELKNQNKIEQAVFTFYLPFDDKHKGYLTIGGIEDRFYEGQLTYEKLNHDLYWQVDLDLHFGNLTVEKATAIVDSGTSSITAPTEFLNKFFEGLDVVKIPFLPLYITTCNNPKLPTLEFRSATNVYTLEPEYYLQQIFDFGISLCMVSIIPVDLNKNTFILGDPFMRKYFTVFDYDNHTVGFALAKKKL

Plasmepsin II, sequence (P46925 whole entry): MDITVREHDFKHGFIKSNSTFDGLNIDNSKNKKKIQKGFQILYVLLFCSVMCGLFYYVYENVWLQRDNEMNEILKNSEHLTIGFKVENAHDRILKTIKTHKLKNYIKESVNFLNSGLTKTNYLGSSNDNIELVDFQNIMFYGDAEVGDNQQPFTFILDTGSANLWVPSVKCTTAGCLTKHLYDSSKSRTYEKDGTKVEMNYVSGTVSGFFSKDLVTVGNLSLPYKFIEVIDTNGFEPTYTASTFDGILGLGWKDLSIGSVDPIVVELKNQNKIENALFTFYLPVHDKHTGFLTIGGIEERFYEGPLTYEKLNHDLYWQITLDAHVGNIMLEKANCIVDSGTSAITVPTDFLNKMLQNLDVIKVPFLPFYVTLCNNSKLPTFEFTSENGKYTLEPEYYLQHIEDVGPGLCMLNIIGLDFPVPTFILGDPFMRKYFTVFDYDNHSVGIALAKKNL
Cathepsin D, sequence (P07339 65-162 limits assumed): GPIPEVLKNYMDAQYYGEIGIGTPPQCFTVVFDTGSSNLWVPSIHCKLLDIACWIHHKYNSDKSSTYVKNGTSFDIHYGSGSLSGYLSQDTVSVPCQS
Cathepsin D, sequence (P07339 169-412 limits assumed): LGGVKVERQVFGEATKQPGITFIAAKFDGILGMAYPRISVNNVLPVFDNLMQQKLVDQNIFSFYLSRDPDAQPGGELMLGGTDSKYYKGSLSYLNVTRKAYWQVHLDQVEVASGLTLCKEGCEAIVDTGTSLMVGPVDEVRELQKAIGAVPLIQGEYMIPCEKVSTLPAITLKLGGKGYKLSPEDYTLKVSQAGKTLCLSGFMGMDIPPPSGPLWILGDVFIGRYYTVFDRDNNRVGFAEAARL

Row | Structure (SMILES) | inhibition at 5 µM (Plasmodium falciparum) | Ki (Cathepsin D) | Ki (Plasmepsin II) | Ki (Plasmepsin I)
1 | O=C(C[C@H](O)[C@H](COCc1ccc(Br)cc1)NC(=O)c1c(F)cc(F)cc1F)NC1CCCCC1 | 0% |  |  | 
2 | CC(C)C[C@H](NC(=O)[C@H](C)NC(=O)C[C@H](O)[C@H](COCc1ccc(Br)cc1)NC(=O)[C@@H](NC(=O)c1ccccn1)C(C)C)C(N)=O | 51% |  |  | 
3 | CC(C)C[C@H](NC(=O)[C@H](C)NC(=O)C[C@H](O)[C@H](COCc1ccc(Br)cc1)NC(=O)c1c(F)cc(F)cc1F)C(N)=O | 10% |  |  | 
4 | CC(C)C[C@H](NC(=O)[C@H](C)NC(=O)C[C@H](O)[C@H](COCc1ccc(-c2ccc3c(c2)OCO3)cc1)NC(=O)c1c(F)cc(F)cc1F)C(N)=O |  | 2700 nM | 19 nM | 3.3 nM
5 | CC(C)C[C@H](NC(=O)[C@H](C)NC(=O)C[C@H](O)[C@H](COCc1cccc(Br)c1)NC(=O)[C@@H](NC(=O)c1ccccn1)C(C)C)C(N)=O | 55% | 32 nM | 5.7 nM | 1 nM
6 | COc1cccc(CCNC(=O)C[C@H](O)[C@H](COCc2ccc(-c3ccccc3)cc2)NC(=O)c2c(F)cc(F)cc2F)c1 |  | > 5900 nM | 308 nM | 116 nM
7 | COc1cccc(CCNC(=O)C[C@H](O)[C@H](COCc2ccc(-c3ccsc3)cc2)NC(=O)c2c(F)cc(F)cc2F)c1 |  | 1880 nM | 693 nM | 221 nM
8 | CC(C)C[C@H](NC(=O)[C@H](C)NC(=O)C[C@H](O)[C@H](COCc1ccc(-c2ccc3c(c2)OCO3)cc1)NC(=O)[C@@H](NC(=O)c1ccccn1)C(C)C)C(N)=O | 83% | 0.7 nM | 1.1 nM | 0.4 nM
9 | CC(C)C[C@H](NC(=O)[C@H](C)NC(=O)C[C@H](O)[C@H](COCc1ccc(-c2ccsc2)cc1)NC(=O)[C@@H](NC(=O)c1ccccn1)C(C)C)C(N)=O | 46% | 3.2 nM | 1.1 nM | 0.3 nM
10 | O=C(C[C@H](O)[C@H](COCc1ccc(-c2ccsc2)cc1)NC(=O)c1c(F)cc(F)cc1F)NC1CCCCC1 |  | 4940 nM | 260 nM | 278 nM
11 | CC(C)C[C@H](NC(=O)[C@H](C)NC(=O)C[C@H](O)[C@H](COCc1ccc(-c2ccccc2)cc1)NC(=O)[C@@H](NC(=O)c1ccccn1)C(C)C)C(N)=O | 70% | 2.5 nM | 0.9 nM | 0.3 nM
12 | COc1cccc(CCNC(=O)C[C@H](O)[C@H](COCc2ccc(Br)cc2)NC(=O)c2c(F)cc(F)cc2F)c1 | 29% |  |  | 
13 | CC(C)C[C@H](NC(=O)[C@H](C)NC(=O)C[C@H](O)[C@H](COCc1cccc(-c2ccccc2)c1)NC(=O)[C@@H](NC(=O)c1ccccn1)C(C)C)C(N)=O |  | 3.9 nM | 4.4 nM | 0.7 nM
14 | O=C(C[C@H](O)[C@H](COCc1ccc(-c2ccccc2)cc1)NC(=O)c1c(F)cc(F)cc1F)NC1CCCCC1 |  | > 3600 nM | 214 nM | 188 nM
15 | CCCCNC(=O)C[C@H](O)[C@H](COCc1ccc(-c2ccccc2)cc1)NC(=O)[C@@H](NC(=O)c1ccccn1)C(C)C |  | 481 nM | 16 nM | 1.9 nM
16 | CC(C)C[C@H](NC(=O)[C@H](C)NC(=O)C[C@H](O)[C@H](COCc1ccc(-c2ccccc2)cc1)NC(=O)c1c(F)cc(F)cc1F)C(N)=O |  | 1730 nM | 48 nM | 5.9 nM
17 | CCCCNC(=O)C[C@H](O)[C@H](COCc1ccc(-c2ccsc2)cc1)NC(=O)[C@@H](NC(=O)c1ccccn1)C(C)C | 9% | 241 nM | 13 nM | 1 nM
18 | CC(C)C[C@H](NC(=O)[C@H](C)NC(=O)C[C@H](O)[C@H](COCc1ccc(-c2ccsc2)cc1)NC(=O)c1c(F)cc(F)cc1F)C(N)=O |  | 1440 nM | 55 nM | 2.1 nM
19 | CCCCNC(=O)C[C@H](O)[C@H](COCc1ccc(-c2ccc3c(c2)OCO3)cc1)NC(=O)[C@@H](NC(=O)c1ccccn1)C(C)C |  | 685 nM | 45 nM | 2.7 nM
20 | CC(C)C[C@H](NC(=O)[C@H](C)NC(=O)C[C@H](O)[C@H](COCc1cccc(-c2ccsc2)c1)NC(=O)[C@@H](NC(=O)c1ccccn1)C(C)C)C(N)=O | 65% | 1.6 nM | 1.9 nM | 0.4 nM
